How the values were obtained:
Assay type in all cases: functional
[1] = tested on: Plutella xylostella; assay: Insecticidal activity against Plutella xylostella (diamondback moth) grown on compound pre-treated fresh cabbage leaves assessed as insect mortality at 200 mg/kg measured 3 days post compound treatment by leaf-dip method
In short: (§1)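 Leaf-dip stomach-toxicity assay on laboratory-reared diamondback moth. Test solutions came from a 200 mg L^-1 stock in dimethylformamide, diluted with water containing TW-20. Control leaves were treated with water and dimethylformamide. Tests were held at 25±1 °C, percentage mortality was scored 3 days after treatment, and each treatment was run three times.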

[2] = tested on: Aphis craccivora; assay: Insecticidal activity against Aphis craccivora (cowpea aphid) infested tender soybean shoots exposed to 25 mg/kg test compound solution assessed as insect mortality measured 24 hr post compound treatment
In short: (§2)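 Soybean tender shoots carrying 60 aphids were dipped in test solutions. Solutions were made from a 200 mg L^-1 stock in dimethylformamide, diluted with water containing TW-20. Insects were laboratory-reared, tests were held at 25±1 °C, and mortality was scored.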

[3] = tested on: Plutella xylostella; assay: Insecticidal activity against Plutella xylostella (diamondback moth) grown on compound pre-treated fresh cabbage leaves assessed as insect mortality at 25 mg/kg measured 3 days post compound treatment by leaf-dip method; settings: Plutella xylostella; in short: as §1
[4] = tested on: Plutella xylostella; assay: Insecticidal activity against Plutella xylostella (diamondback moth) grown on compound pre-treated fresh cabbage leaves assessed as insect mortality at 50 mg/kg measured 3 days post compound treatment by leaf-dip method; in short: as §1
[5] = tested on: Culex pipiens pallens; assay: Insecticidal activity against Culex pipiens pallens (mosquito) assessed as insect mortality at 50 ug/kg measured 1 day post compound treatment; settings: 24 h
In short: (§3)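 Fourth-instar Culex pipiens pallens larvae, 20 per test, were laboratory-reared and placed in 100 mL of test solution made by adding 1 mL of compound dilution to 99 mL of water. Tests were held at 25±1 °C, percentage mortality was scored 1 day after treatment, and each test was run three times.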

[6] = tested on: Plutella xylostella; assay: Insecticidal activity against Plutella xylostella (diamondback moth) grown on compound pre-treated fresh cabbage leaves assessed as insect mortality at 10 mg/kg measured 3 days post compound treatment by leaf-dip method; settings: Plutella xylostella; in short: as §1
[7] = tested on: Aphis craccivora; assay: Insecticidal activity against Aphis craccivora (cowpea aphid) infested tender soybean shoots exposed to 200 mg/kg test compound solution assessed as insect mortality measured 24 hr post compound treatment; in short: as §2
[8] = tested on: Plutella xylostella; assay: Insecticidal activity against Plutella xylostella (diamondback moth) grown on compound pre-treated fresh cabbage leaves assessed as insect mortality at 5 mg/kg measured 3 days post compound treatment by leaf-dip method; settings: Plutella xylostella; in short: as §1
[9] = tested on: Culex pipiens pallens; assay: Insecticidal activity against Culex pipiens pallens (mosquito) assessed as insect mortality at 100 ug/kg measured 1 day post compound treatment; settings: Culex pipiens, 24 h; in short: as §3
[10] = tested on: Aphis craccivora; assay: Insecticidal activity against Aphis craccivora (cowpea aphid) infested tender soybean shoots exposed to 5 mg/kg test compound solution assessed as insect mortality measured 24 hr post compound treatment; settings: Aphis craccivora, 24 h; in short: as §2
[11] = tested on: Aphis craccivora; assay: Insecticidal activity against Aphis craccivora (cowpea aphid) infested tender soybean shoots exposed to 100 mg/kg test compound solution assessed as insect mortality measured 24 hr post compound treatment; in short: as §2
[12] = tested on: Aphis craccivora; assay: Insecticidal activity against Aphis craccivora (cowpea aphid) infested tender soybean shoots exposed to 50 mg/kg test compound solution assessed as insect mortality measured 24 hr post compound treatment; in short: as §2
[13] = tested on: Plutella xylostella; assay: Insecticidal activity against Plutella xylostella (diamondback moth) grown on compound pre-treated fresh cabbage leaves assessed as insect mortality at 100 mg/kg measured 3 days post compound treatment by leaf-dip method; in short: as §1
[14] = tested on: Aphis craccivora; assay: Insecticidal activity against Aphis craccivora (cowpea aphid) infested tender soybean shoots exposed to 10 mg/kg test compound solution assessed as insect mortality measured 24 hr post compound treatment; settings: Aphis craccivora, 24 h; in short: as §2
[15] = tested on: Aphis craccivora; assay: Insecticidal activity against Aphis craccivora (cowpea aphid) infested tender soybean shoots exposed to 2.5 mg/kg test compound solution assessed as insect mortality measured 24 hr post compound treatment; settings: Aphis craccivora, 24 h; in short: as §2
[16] = tested on: Plutella xylostella; assay: Insecticidal activity against Plutella xylostella (diamondback moth) grown on compound pre-treated fresh cabbage leaves assessed as insect mortality at 2.5 mg/kg measured 3 days post compound treatment by leaf-dip method; in short: as §1
[17] = tested on: Culex pipiens pallens; assay: Insecticidal activity against Culex pipiens pallens (mosquito) assessed as insect mortality at 25 ug/kg measured 1 day post compound treatment; settings: 24 h; in short: as §3
[18] = tested on: Culex pipiens pallens; assay: Insecticidal activity against Culex pipiens pallens (mosquito) assessed as insect mortality at 5 ug/kg measured 1 day post compound treatment; settings: 24 h; in short: as §3
[19] = tested on: Culex pipiens pallens; assay: Insecticidal activity against Culex pipiens pallens (mosquito) assessed as insect mortality at 10 ug/kg measured 1 day post compound treatment; settings: 24 h; in short: as §3

With `CC[S+]([O-])c1c(C#N)nn(-c2c(Cl)cc(C(F)(F)F)cc2Cl)c1NC(OCCCl)C(Cl)(Cl)Cl` (stereo not drawn) the mortality at 200 mg/kg [1] was 100%, the mortality at 25 mg/kg [2] was 100% and the mortality at 25 mg/kg [3] was 46%. The mortality at 50 mg/kg [4] was 100%, the mortality at 0.05 mg/kg [5] was 0% and the mortality at 10 mg/kg [6] was 32%. It also gave a mortality at 200 mg/kg [7] of 100%, a mortality at 5 mg/kg [8] of 0% and a mortality at 0.1 mg/kg [9] of 100%. For the same compound, the mortality at 5 mg/kg [10] was 0%, the mortality at 100 mg/kg [11] was 100% and the mortality at 50 mg/kg [12] was 100%. The mortality at 100 mg/kg [13] was 100% and the mortality at 10 mg/kg [14] was 48%.
For `CC[S+]([O-])c1c(C#N)nn(-c2c(Cl)cc(C(F)(F)F)cc2Cl)c1NC(OCCF)C(Cl)(Cl)Cl` (stereo not drawn), the mortality at 200 mg/kg [1] was 100%, the mortality at 25 mg/kg [2] was 100% and the mortality at 25 mg/kg [3] was 46%. For the same compound, the mortality at 50 mg/kg [4] was 91%, the mortality at 0.05 mg/kg [5] was 20% and the mortality at 10 mg/kg [6] was 30%. The mortality at 200 mg/kg [7] was 100%, the mortality at 2.5 mg/kg [15] was 43% and the mortality at 5 mg/kg [8] was 0%. It also gave a mortality at 0.1 mg/kg [9] of 100%, a mortality at 5 mg/kg [10] of 73% and a mortality at 100 mg/kg [11] of 100%. It also gave a mortality at 50 mg/kg [12] of 100%, a mortality at 100 mg/kg [13] of 100% and a mortality at 10 mg/kg [14] of 100%.
With `CCOC(Nc1c([S+]([O-])CC)c(C#N)nn1-c1c(Cl)cc(C(F)(F)F)cc1Cl)C(Cl)(Cl)Cl` (stereo not drawn) the mortality at 200 mg/kg [1] was 100%, the mortality at 25 mg/kg [2] was 100% and the mortality at 25 mg/kg [3] was 100%. For the same compound, the mortality at 50 mg/kg [4] was 100%, the mortality at 0.05 mg/kg [5] was 100% and the mortality at 10 mg/kg [6] was 72%. The mortality at 200 mg/kg [7] was 100%, the mortality at 2.5 mg/kg [15] was 0% and the mortality at 5 mg/kg [8] was 29%. The mortality at 0.1 mg/kg [9] was 100%, the mortality at 5 mg/kg [10] was 81% and the mortality at 100 mg/kg [11] was 100%. It also gave a mortality at 2.5 mg/kg [16] of 0%, a mortality at 50 mg/kg [12] of 100% and a mortality at 100 mg/kg [13] of 100%. It also gave a mortality at 10 mg/kg [14] of 100% and a mortality at 0.025 mg/kg [17] of 40%.
`CC[S+]([O-])c1c(C#N)nn(-c2c(Cl)cc(C(F)(F)F)cc2Cl)c1NC(OC)C(Cl)(Cl)Cl` (stereo not drawn) showed a mortality at 200 mg/kg [1] of 100%, a mortality at 25 mg/kg [2] of 96% and a mortality at 25 mg/kg [3] of 31%. The mortality at 50 mg/kg [4] was 86%, the mortality at 0.05 mg/kg [5] was 100% and the mortality at 10 mg/kg [6] was 0%. It also gave a mortality at 200 mg/kg [7] of 100%, a mortality at 2.5 mg/kg [15] of 0% and a mortality at 0.1 mg/kg [9] of 100%. It also gave a mortality at 5 mg/kg [10] of 76%, a mortality at 100 mg/kg [11] of 100% and a mortality at 50 mg/kg [12] of 100%. For the same compound, the mortality at 100 mg/kg [13] was 100%, the mortality at 10 mg/kg [14] was 87% and the mortality at 0.025 mg/kg [17] was 0%.
In the case of `CCOC(Nc1c([S+](C)[O-])c(C#N)nn1-c1c(Cl)cc(C(F)(F)F)cc1Cl)C(Cl)(Cl)Cl` (stereo not drawn), the mortality at 200 mg/kg [1] is reported as 100%, the mortality at 25 mg/kg [2] is reported as 100% and the mortality at 25 mg/kg [3] is reported as 100%. For the same compound, the mortality at 50 mg/kg [4] was 100%, the mortality at 0.05 mg/kg [5] was 100% and the mortality at 10 mg/kg [6] was 85%. The mortality at 200 mg/kg [7] was 100%, the mortality at 2.5 mg/kg [15] was 0% and the mortality at 5 mg/kg [8] was 63%. It also gave a mortality at 0.1 mg/kg [9] of 100%, a mortality at 5 mg/kg [10] of 63% and a mortality at 100 mg/kg [11] of 100%. For the same compound, the mortality at 2.5 mg/kg [16] was 0%, the mortality at 50 mg/kg [12] was 100% and the mortality at 100 mg/kg [13] was 100%. For the same compound, the mortality at 10 mg/kg [14] was 85% and the mortality at 0.025 mg/kg [17] was 30%.
Work on `CCCOC(Nc1c(SCC)c(C#N)nn1-c1c(Cl)cc(C(F)(F)F)cc1Cl)C(Cl)(Cl)Cl` (stereo not drawn) yielded a mortality at 0.005 mg/kg [18] of 50%, a mortality at 200 mg/kg [1] of 100% and a mortality at 25 mg/kg [2] of 53%. The mortality at 25 mg/kg [3] was 58%, the mortality at 50 mg/kg [4] was 89% and the mortality at 0.05 mg/kg [5] was 100%. For the same compound, the mortality at 10 mg/kg [6] was 17%, the mortality at 200 mg/kg [7] was 95% and the mortality at 0.01 mg/kg [19] was 100%. The mortality at 0.1 mg/kg [9] was 100%, the mortality at 100 mg/kg [11] was 90% and the mortality at 50 mg/kg [12] was 85%. The mortality at 100 mg/kg [13] was 100%, the mortality at 10 mg/kg [14] was 0% and the mortality at 0.025 mg/kg [17] was 100%.
